# Assay results pooled from the literature.
# Protocols differ between the studies behind these lines.
# Target: Calcium/calmodulin-dependent protein kinase kinase 2 (CAMKK2, Homo sapiens, UniProt Q96RR4)
SMILES,read-out,method,concentration,remaining binding
O=C(Nc1c[nH]nc1C(=O)NC1CCNCC1)c1cc(F)cc(F)c1,binding,competition with immobilised ligand,1 µM,91%
O=C(NCCCN1CCOCC1)c1ccc(Nc2nccc(-c3cc4ccccc4s3)n2)cc1,binding,competition with immobilised ligand,1 µM,81%
COc1ncc2cc3ccccc3nc2c1C#N,cell-free assay,competition with immobilised ligand,5 µM,96%
CN(C)c1ncc(F)c(-c2cnn3ncccc23)n1,binding,,1 µM,86%
COc1cnc(Nc2cccc(S(N)(=O)=O)c2)nc1N1CCN(c2ccccc2)C(=O)C1,binding,competition with immobilised ligand,1 µM,100%
C[C@@H](c1ccc(-n2cnc3c(N)ncnc32)cc1)N1CCc2nn(C)c(Cc3ccccc3)c2C1=O,binding,competition with immobilised ligand,0.1 µM,94%
CN(C)c1nccc(-c2cnn3ncccc23)n1,binding,,1 µM,82%
Cc1cnc(Nc2ccc(C(=O)N3CCC(N4CCCC4)CC3)cc2)nc1-c1cc2ccccc2s1,binding,competition with immobilised ligand,1 µM,81%
COc1cccc(CNC(=O)c2nc3scc(COCc4ccc(C(=O)O)cc4)c3c(=O)[nH]2)c1,cell-free assay,competition with immobilised ligand,1 µM,100%
C=CC(=O)N1CCC(C(=O)NCC(=O)N2CCN(c3nc(-c4cnc(N)nc4C(F)F)nc(N4CCOCC4)n3)CC2)CC1,binding,competition with immobilised ligand,1 µM,95%
CC1=C(C#N)C(c2ccc3c(c2)c(NC(=O)c2ccccc2C)nn3C)C(C#N)=C(C)N1,cell-free assay,competition with immobilised ligand,1 µM,100%
CN(CCCC(F)(F)F)c1nccc(-c2cnn3ncccc23)n1,binding,,1 µM,100%
N#Cc1ccc(Nc2ccc3[nH]c(=O)[nH]c3c2)c(Cl)c1,cell-free assay,competition with immobilised ligand,1 µM,91%
N[C@H]1CCN(c2nccc(-c3cnn4ncccc34)n2)C1,binding,,1 µM,100%
CO[C@@H](C)c1c(Nc2ccc([C@H](N(C)C(=O)C3CCS(=O)(=O)CC3)C(F)(F)F)cc2)cnc2cc(Cl)nn12,cell-free assay,competition with immobilised ligand,1 µM,80%
Cc1cnn2ncc(-c3ccnc(N(C)C)n3)c2c1,binding,,1 µM,63%
CNC(=O)c1ccc(Nc2ncc(C(F)(F)F)c(NCc3nccnc3N(C)S(C)(=O)=O)n2)cc1,cell-free assay,competition with immobilised ligand,0.1 µM,68%
C[C@@H]1CCN(c2nccc(-c3cnn4ncccc34)n2)C1,binding,,1 µM,72%
CO[C@H]1CC[C@H](CNc2ccc(S(=O)(=O)NC(=O)c3ccc(N4CCN(CC5=C(c6ccc(Cl)cc6)CC(C)(C)CC5)CC4)cc3Oc3cnc4[nH]ccc4c3)cc2[N+](=O)[O-])CC1,cell-free assay,competition with immobilised ligand,1 µM,81%
COc1cnc(Nc2cccc(S(N)(=O)=O)c2)nc1N1CCN(c2ccccc2)CC1,binding,competition with immobilised ligand,1 µM,92%
